From ChEMBL document CHEMBL3352487, “Synthesis, antibacterial activity, and biological evaluation of formyl hydroxyamino derivatives as novel potent peptide deformylase inhibitors against drug-resistant bacteria” (Eur J Med Chem, 2014)
Values after ≈ are worked out from the molar mass of the structure shown.

Key:
Format in all cases: functional
Escherichia coli [1] = assay: Antimicrobial activity against Escherichia coli isolate 2 after 24 hrs by broth microdilution method; details: isolate 2, 24 h
In short: (§1)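 Broth microdilution following NCCLS M7-A4; ATCC strains and clinical isolates from a provincial hospital.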

Escherichia coli [2] = assay: Antimicrobial activity against Escherichia coli isolate 1 after 24 hrs by broth microdilution method; details: isolate 1, 24 h; in short: as §1
Moraxella catarrhalis = assay: Antimicrobial activity against Moraxella catarrhalis after 24 hrs by broth microdilution method; in short: as §1
[3] = tested on: Staphylococcus epidermidis; assay: Antimicrobial activity against methicillin-susceptible Staphylococcus epidermidis after 24 hrs by broth microdilution method; in short: as §1
Staphylococcus aureus [4] = assay: Antimicrobial activity against methicillin-susceptible Staphylococcus aureus after 24 hrs by broth microdilution method; in short: as §1
[5] = tested on: Staphylococcus epidermidis; assay: Antimicrobial activity against methicillin-resistant Staphylococcus epidermidis after 24 hrs by broth microdilution method
In short: (§2)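 Broth microdilution following NCCLS M7-A4, using ATCC strains and clinical isolates from a provincial hospital.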

Staphylococcus aureus [6] = assay: Antimicrobial activity against methicillin-resistant Staphylococcus aureus after 24 hrs by broth microdilution method; in short: as §2
Staphylococcus aureus [7] = assay: Antimicrobial activity against Staphylococcus aureus after 24 hrs by broth microdilution method; in short: as §1
Enterococcus faecalis = assay: Antimicrobial activity against Enterococcus faecalis after 24 hrs by broth microdilution method; in short: as §1
Streptococcus pneumoniae = assay: Antimicrobial activity against penicillin-resistant Streptococcus pneumoniae after 24 hrs by broth microdilution method; in short: as §2
[8] = tested on: Staphylococcus epidermidis; assay: Antimicrobial activity against Staphylococcus epidermidis after 24 hrs by broth microdilution method; in short: as §1

Structure (SMILES) | MIC (Escherichia coli [1]) [µg/mL] | MIC (Escherichia coli [2]) [µg/mL] | MIC (Moraxella catarrhalis) [µg/mL] | MIC [3] [µg/mL] | MIC (Staphylococcus aureus [4]) [µg/mL] | MIC [5] [µg/mL] | MIC (Staphylococcus aureus [6]) [µg/mL] | MIC (Staphylococcus aureus [7]) [µg/mL] | MIC (Enterococcus faecalis) [µg/mL] | MIC (Streptococcus pneumoniae) [µg/mL] | MIC [8] [µg/mL]
CN[C@H](CC(C)C)C(=O)N[C@H]1C(=O)N[C@@H](CC(N)=O)C(=O)N[C@H]2C(=O)N[C@H]3C(=O)N[C@H](C(=O)N[C@H](C(=O)O)c4cc(O)cc(O)c4-c4cc3ccc4O)[C@H](O)c3ccc(c(Cl)c3)Oc3cc2cc(c3O[C@@H]2O[C@H](CO)[C@@H](O)[C@H](O)[C@H]2O[C@H]2C[C@](C)(N)[C@H](O)[C@H](C)O2)Oc2ccc(cc2Cl)[C@H]1O [VANCOMYCIN] | > 64 | > 64 |  |  |  |  |  |  |  |  | 
O=CN(O)C[C@@H](CC1CCCC1)C(=O)N1C[C@@H](F)C[C@H]1C(=O)Nc1ccc(F)c[n+]1[O-] |  |  | 0.25 (≈ 0.568 µM) | 0.25 (≈ 0.568 µM) | 0.5 (≈ 1.14 µM) | 4 (≈ 9.08 µM) | 2 (≈ 4.54 µM) | 2 (≈ 4.54 µM) | 8 (≈ 18.2 µM) | 0.03 (≈ 0.0681 µM) | 
CCCC[C@H](CN(O)C=O)C(=O)N1CC=C[C@H]1C(=O)Nc1ccc([N+](=O)[O-])cc1 | 32 (≈ 79.1 µM) | > 64 |  |  | 2 (≈ 4.95 µM) |  | 0.5 (≈ 1.24 µM) | 0.5 (≈ 1.24 µM) |  |  | 0.5 (≈ 1.24 µM)
CCCC[C@H](CN(O)C=O)C(=O)N1CC=C[C@H]1C(=O)Nc1nnc(C(F)(F)F)s1 | > 64 | > 64 |  |  | 16 (≈ 36.7 µM) |  | 8 (≈ 18.4 µM) | 32 (≈ 73.5 µM) |  |  | 16 (≈ 36.7 µM)
Cc1cnc(NC(=O)[C@@H]2C[C@H]3CCCC[C@@H]3N2C(=O)[C@H](CC2CCCC2)CN(O)C=O)s1 |  |  | 0.5 (≈ 1.08 µM) | 0.5 (≈ 1.08 µM) | 4 (≈ 8.65 µM) | 8 (≈ 17.3 µM) | 4 (≈ 8.65 µM) | 4 (≈ 8.65 µM) | > 16 | 0.03 (≈ 0.0648 µM) | 
CCCC[C@H](CN(O)C=O)C(=O)N1CC=C[C@H]1C(=O)Nc1ccc(OC)cc1 | > 64 | > 64 |  |  | 2 (≈ 5.14 µM) |  | 1 (≈ 2.57 µM) | 0.5 (≈ 1.28 µM) |  |  | 2 (≈ 5.14 µM)
C=C1C[C@@H](C(=O)N2CCOCC2)N(C(=O)[C@H](CCCC)CN(O)C=O)C1 | > 64 | > 64 |  |  | 64 (≈ 174 µM) |  | 4 (≈ 10.9 µM) | 4 (≈ 10.9 µM) |  |  | 8 (≈ 21.8 µM)
Cc1cnc(NC(=O)[C@@H]2C[C@H](C)CN2C(=O)[C@H](CC2CCCC2)CN(O)C=O)s1 |  |  | 0.5 (≈ 1.18 µM) | 0.25 (≈ 0.592 µM) | 0.5 (≈ 1.18 µM) | 2 (≈ 4.73 µM) | 1 (≈ 2.37 µM) | 1 (≈ 2.37 µM) | 4 (≈ 9.47 µM) | 0.03 (≈ 0.071 µM) | 
CCCC[C@H](CN(O)C=O)C(=O)N1CC=C[C@H]1C(=O)Nc1ccc(Cl)cc1 | > 64 | > 64 |  |  | 2 (≈ 5.08 µM) |  | 1 (≈ 2.54 µM) | 8 (≈ 20.3 µM) |  |  | 4 (≈ 10.2 µM)
O=CN(O)C[C@@H](CC1CCCC1)C(=O)N1CC=C[C@H]1C(=O)N1CCOCC1 | > 64 | > 64 |  |  | 64 (≈ 169 µM) |  | 32 (≈ 84.3 µM) | 64 (≈ 169 µM) |  |  | 64 (≈ 169 µM)
O=CN(O)C[C@@H](CC1CCCC1)C(=O)N1CC=C[C@H]1C(=O)Nc1ccc(F)cn1 | 16 (≈ 39.6 µM) | 32 (≈ 79.1 µM) |  |  | 0.5 (≈ 1.24 µM) |  | 0.125 (≈ 0.309 µM) | 0.25 (≈ 0.618 µM) |  |  | 0.125 (≈ 0.309 µM)
C=C1C[C@@H](C(=O)Nc2ccc(F)cc2)N(C(=O)[C@H](CCCC)CN(O)C=O)C1 | 64 (≈ 163 µM) | 64 (≈ 163 µM) |  |  | 2 (≈ 5.11 µM) |  | 0.25 (≈ 0.639 µM) | 0.5 (≈ 1.28 µM) |  |  | 0.5 (≈ 1.28 µM)
CCCC[C@H](CN(O)C=O)C(=O)N1CC=C[C@H]1C(=O)Nc1ccc(Br)cc1 | > 64 | > 64 |  |  | 1 (≈ 2.28 µM) |  | 0.5 (≈ 1.14 µM) | 4 (≈ 9.13 µM) |  |  | 2 (≈ 4.56 µM)
C[C@H](NC(=O)[C@@H]1C=CCN1C(=O)[C@H](CC1CCCC1)CN(O)C=O)c1ccccc1 | > 64 | > 64 |  |  | 16 (≈ 38.7 µM) |  | 4 (≈ 9.67 µM) | 4 (≈ 9.67 µM) |  |  | 8 (≈ 19.3 µM)
O=CN(O)C[C@@H](CC1CCCC1)C(=O)N1[C@H](C(=O)Nc2ccc(F)cn2)C[C@H]2CCCC[C@@H]21 |  |  | 0.03 (≈ 0.0651 µM) | 0.25 (≈ 0.543 µM) | 4 (≈ 8.69 µM) | 4 (≈ 8.69 µM) | 4 (≈ 8.69 µM) | 4 (≈ 8.69 µM) | > 16 | 0.03 (≈ 0.0651 µM) | 
CCCC[C@H](CN(O)C=O)C(=O)N1CC=C[C@H]1C(=O)Nc1ccccc1 | 64 (≈ 178 µM) | > 64 |  |  | 8 (≈ 22.3 µM) |  | 1 (≈ 2.78 µM) | 4 (≈ 11.1 µM) |  |  | 2 (≈ 5.56 µM)
CCCC[C@H](CN(O)C=O)C(=O)N1CC=C[C@H]1C(=O)N[C@H](C)c1ccccc1 | > 64 | > 64 |  |  | 16 (≈ 41.3 µM) |  | 2 (≈ 5.16 µM) | 4 (≈ 10.3 µM) |  |  | 4 (≈ 10.3 µM)
CCCC[C@H](CN(O)C=O)C(=O)N1CC=C[C@H]1C(=O)Nc1ccccc1Br | > 64 | > 64 |  |  | 4 (≈ 9.13 µM) |  | 1 (≈ 2.28 µM) | 32 (≈ 73 µM) |  |  | 8 (≈ 18.3 µM)
CCCC[C@H](CN(O)C=O)C(=O)N1CC=C[C@H]1C(=O)Nc1ccccn1 | 32 (≈ 88.8 µM) | > 64 |  |  | 1 (≈ 2.77 µM) |  | 0.125 (≈ 0.347 µM) | 0.125 (≈ 0.347 µM) |  |  | 0.5 (≈ 1.39 µM)
CCCC[C@H](CN(O)C=O)C(=O)N1CC=C[C@H]1C(=O)Nc1ccccc1Cl | 64 (≈ 162 µM) | > 64 |  |  | 2 (≈ 5.08 µM) |  | 0.25 (≈ 0.635 µM) | 0.5 (≈ 1.27 µM) |  |  | 1 (≈ 2.54 µM)
O=C(O)c1cn(C2CC2)c2cc(N3CCNCC3)c(F)cc2c1=O [CIPROFLOXACIN] | < 0.0312 | < 0.0312 |  |  | 0.5 (≈ 1.51 µM) |  | 1 (≈ 3.02 µM) | 0.5 (≈ 1.51 µM) |  |  | 0.25 (≈ 0.754 µM)
CC1(C)S[C@@H]2[C@H](NC(=O)Cc3ccccc3)C(=O)N2[C@H]1C(=O)O [PENICILLIN G] | > 64 | > 64 |  |  | 1 (≈ 2.99 µM) |  | 64 (≈ 191 µM) | 0.0625 (≈ 0.187 µM) |  |  | 2 (≈ 5.98 µM)
C=C1C[C@@H](C(=O)Nc2ccc(F)c[n+]2[O-])N(C(=O)[C@H](CCCC)CN(O)C=O)C1 | > 64 | > 64 |  |  | 4 (≈ 9.79 µM) |  | 0.5 (≈ 1.22 µM) | 1 (≈ 2.45 µM) |  |  | 1 (≈ 2.45 µM)
CCCC[C@H](CN(O)C=O)C(=O)N1CC=C[C@H]1C(=O)Nc1cccc(Br)c1 | 16 (≈ 36.5 µM) | 64 (≈ 146 µM) |  |  | 1 (≈ 2.28 µM) |  | 0.125 (≈ 0.285 µM) | 8 (≈ 18.3 µM) |  |  | 1 (≈ 2.28 µM)
CCCC[C@H](CN(O)C=O)C(=O)N1CC=C[C@H]1C(=O)N[C@@H](C)c1ccccc1 | > 64 | > 64 |  |  | 16 (≈ 41.3 µM) |  | 8 (≈ 20.6 µM) | 4 (≈ 10.3 µM) |  |  | 8 (≈ 20.6 µM)
CCCC[C@H](CN(O)C=O)C(=O)N1CC=C[C@H]1C(=O)NC1CC1 | 32 (≈ 99 µM) | 64 (≈ 198 µM) |  |  | 32 (≈ 99 µM) |  | 2 (≈ 6.18 µM) | 64 (≈ 198 µM) |  |  | 4 (≈ 12.4 µM)
C=C1C[C@@H](C(=O)Nc2ccccc2)N(C(=O)[C@H](CCCC)CN(O)C=O)C1 | > 64 | 64 (≈ 171 µM) |  |  | 4 (≈ 10.7 µM) |  | 0.5 (≈ 1.34 µM) | 1 (≈ 2.68 µM) |  |  | 1 (≈ 2.68 µM)
CCCC[C@H](CN(O)C=O)C(=O)N1CC=C[C@H]1C(=O)N1CCOCC1 | > 64 | > 64 |  |  | > 64 |  | 32 (≈ 90.5 µM) | > 64 |  |  | > 64
CCCC[C@H](CN(O)C=O)C(=O)N1CC=C[C@H]1C(=O)Nc1ccc(F)cc1 | 64 (≈ 170 µM) | > 64 |  |  | 2 (≈ 5.3 µM) |  | 1 (≈ 2.65 µM) | 2 (≈ 5.3 µM) |  |  | 4 (≈ 10.6 µM)
